# Laboratory results as given in ChEMBL document CHEMBL4665669, “Novel tertiary sulfonamide derivatives containing benzimidazole moiety as potent anti-gastric cancer agents: Design, synthesis and SAR studies” (Eur J Med Chem, 2019).
# Calls of active or inactive are those of the source. The rule behind the calls is not given here.
# Key:
# HGC-27 [1] = experiment: Cell cycle arrest at G2 phase in human HGC-27 cells assessed as downregulation of Cyclin B level at 0.5 to 1.5 umol/L after 48 hrs by Western blot analysis; type: functional, cell-based; conditions: dose micromol/L 0.5-1.5, time 48.0 hrs
# How it was run: (§1)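 Western blot. Cells were treated with compound concentrations or DMSO for 48 h, then lysed, and lysates were denatured, run on SDS-PAGE and transferred to nitrocellulose. After blocking in 5% skimmed milk, membranes were incubated with primary antibodies at 4 °C for 8 h, then secondary antibodies, with ECL detection.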
# SGC-7901 [2] = experiment: Induction of apoptosis in human SGC-7901 cells after 48 hrs by flow cytometry analysis; type: functional, cell-based; conditions: dose micromol/L 0.5-1.5, time 48.0 hrs
# HGC-27 [3] = experiment: Induction of apoptosis in human HGC-27 cells after 48 hrs by flow cytometry analysis; type: functional, cell-based; conditions: dose micromol/L 0.5-1.5, time 48.0 hrs
# SGC-7901 [4] = experiment: Anticancer activity against human SGC-7901 cells assessed as inhibition of cell proliferation after 48 hrs by MTT assay; type: functional, cell-based
# How it was run: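 MTT assay with 48 h compound exposure. MTT solution was then added and incubated 4 h at 37 °C, the supernatant discarded and formazan dissolved in DMSO, with absorbance read at 490 nm. IC50 values were calculated from three independent experiments, reported as mean SD.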
# SGC-7901 [5] = experiment: Induction of apoptosis in human SGC-7901 cells assessed as downregulation of Bcl-2 level at 0.5 to 1.5 umol/L after 48 hrs Western blot analysis; type: functional, cell-based; conditions: dose micromol/L 0.5-1.5, time 48.0 hrs; how it was run: as §1
# SGC-7901 [6] = experiment: Inhibition of Ras/Raf/MEK/ERK signalling pathway in human SGC-7901 cells assessed as downregulation of FoxO3a expression at 0.5 to 1.5 umol/L after 48 hrs by Western blot analysis; type: cell-based; conditions: dose micromol/L 0.5-1.5, time 48.0 hrs
# How it was run: (§2)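 Cells treated with graded concentrations or DMSO for 48 h, then harvested and lysed. Lysates denatured, resolved by SDS-PAGE and transferred to nitrocellulose. Membranes blocked with 5% skimmed milk and probed with primary antibodies at 4 °C for 8 h, then with secondary antibodies. Bands detected by ECL.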
# HGC-27 [7] = experiment: Inhibition of Ras/Raf/MEK/ERK signalling pathway in human HGC-27 cells assessed as decrease in c-Raf phosphorylation after 48 hrs by Western blot analysis; type: cell-based; conditions: dose micromol/L 0.5-1.5, time 48.0 hrs; how it was run: as §2
# [8] = Selectivity index, ratio of IC50 for human GES1 cells to IC50 for human HGC-27 cells assessed as inhibition of cell proliferation after 48 hrs by MTT assay
# How it was run: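 Fold selectivity is the IC50 in GES-1 normal gastric epithelial cells divided by the IC50 in the gastric cancer line (HGC-27, MGC-803 or SGC-7901). Both IC50s come from 48 h exposure, MTT (4 h, 37 °C), DMSO solubilisation and 490 nm absorbance, with three independent experiments.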
# HGC-27 [9] = experiment: Inhibition of colony formation in human HGC-27 cells at 0.5 to 1.5 umol/L after 7 days by crystal violet staining based assay; type: functional, cell-based; conditions: dose micromol/L 0.5-1.5, time 7.0 day
# How it was run: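 5000 cells per well seeded and held 24 h at 37 °C, 5% CO2, then exposed to graded concentrations (0.5, 1, 1.5 µmol/L). After 7 days the medium was removed and wells were washed twice with PBS. Colonies fixed in 4% paraformaldehyde and stained with 0.1% crystal violet.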
# MGC-803 [10] = experiment: Induction of apoptosis in human MGC-803 cells assessed as cleavage of PARP at 0.5 to 1.5 umol/L after 48 hrs Western blot analysis; type: functional, cell-based; conditions: dose micromol/L 0.5-1.5, time 48.0 hrs; how it was run: as §1
# MGC-803 [11] = experiment: Cell cycle arrest at M phase in human MGC-803 cells assessed as upregulation of p-Histone-3 level at 0.5 to 1.5 umol/L after 48 hrs by Western blot analysis; type: functional, cell-based; conditions: dose micromol/L 0.5-1.5, time 48.0 hrs; how it was run: as §1
# MGC-803 [12] = experiment: Induction of apoptosis in human MGC-803 cells assessed as cleavage of caspase-7 at 0.5 to 1.5 umol/L after 48 hrs Western blot analysis; type: functional, cell-based; conditions: dose micromol/L 0.5-1.5, time 48.0 hrs; how it was run: as §1
# SGC-7901 [13] = experiment: Inhibition of Akt/mTOR signalling pathway in human SGC-7901 cells assessed as decrease in AKT phosphorylation at Ser473 residue at 0.5 to 1.5 umol/L after 48 hrs by Western blot analysis; type: cell-based; conditions: dose micromol/L 0.5-1.5, time 48.0 hrs; how it was run: as §2
# MGC-803 [14] = experiment: Induction of apoptosis in human MGC-803 cells assessed as upregulation of NOXA level at 0.5 to 1.5 umol/L after 48 hrs Western blot analysis; type: functional, cell-based; conditions: dose micromol/L 0.5-1.5, time 48.0 hrs; how it was run: as §1
# HGC-27 [15] = experiment: Inhibition of Ras/Raf/MEK/ERK signalling pathway in human HGC-27 cells assessed as downregulation of FoxO3a expression at 0.5 to 1.5 umol/L after 48 hrs by Western blot analysis; type: cell-based; conditions: dose micromol/L 0.5-1.5, time 48.0 hrs; how it was run: as §2
# SGC-7901 [16] = experiment: Induction of apoptosis in human SGC-7901 cells assessed as downregulation of Mcl-1 level at 0.5 to 1.5 umol/L after 48 hrs Western blot analysis; type: functional, cell-based; conditions: dose micromol/L 0.5-1.5, time 48.0 hrs; how it was run: as §1
# HGC-27 [17] = experiment: Inhibition of Ras/Raf/MEK/ERK signalling pathway in human HGC-27 cells assessed as decrease in ERK1/2 phosphorylation after 48 hrs by Western blot analysis; type: cell-based; conditions: dose micromol/L 0.5-1.5, time 48.0 hrs; how it was run: as §2
# MGC-803 [18] = experiment: Induction of apoptosis in human MGC-803 cells assessed as downregulation of c-IAP1 level at 0.5 to 1.5 umol/L after 48 hrs Western blot analysis; type: functional, cell-based; conditions: dose micromol/L 0.5-1.5, time 48.0 hrs; how it was run: as §1
# SGC-7901 [19] = experiment: Induction of apoptosis in human SGC-7901 cells assessed as cleavage of caspase-7 at 0.5 to 1.5 umol/L after 48 hrs Western blot analysis; type: functional, cell-based; conditions: dose micromol/L 0.5-1.5, time 48.0 hrs; how it was run: as §1
# MGC-803 [20] = experiment: Inhibition of Akt/mTOR signalling pathway in human MGC-803 cells assessed as decrease in mTOR phosphorylation at Ser2448 residue at 0.5 to 1.5 umol/L after 48 hrs by Western blot analysis; type: cell-based; conditions: dose micromol/L 0.5-1.5, time 48.0 hrs; how it was run: as §2
# MGC-803 [21] = experiment: Cell cycle arrest at G2 phase in human MGC-803 cells assessed as downregulation of Cyclin B level at 0.5 to 1.5 umol/L after 48 hrs by Western blot analysis; type: functional, cell-based; conditions: dose micromol/L 0.5-1.5, time 48.0 hrs; how it was run: as §1
# MGC-803 [22] = experiment: Induction of apoptosis in human MGC-803 cells assessed as downregulation of Mcl-1 level at 0.5 to 1.5 umol/L after 48 hrs Western blot analysis; type: functional, cell-based; conditions: dose micromol/L 0.5-1.5, time 48.0 hrs; how it was run: as §1
# HGC-27 [23] = experiment: Inhibition of Akt/mTOR signalling pathway in human HGC-27 cells assessed as decrease in AKT phosphorylation at Ser473 residue at 0.5 to 1.5 umol/L after 48 hrs by Western blot analysis; type: cell-based; conditions: dose micromol/L 0.5-1.5, time 48.0 hrs; how it was run: as §2
# HGC-27 [24] = experiment: Induction of apoptosis in human HGC-27 cells assessed as downregulation of Mcl-1 level at 0.5 to 1.5 umol/L after 48 hrs Western blot analysis; type: functional, cell-based; conditions: dose micromol/L 0.5-1.5, time 48.0 hrs; how it was run: as §1
# SGC-7901 [25] = experiment: Inhibition of Ras/Raf/MEK/ERK signalling pathway in human SGC-7901 cells assessed as downregulation of c-Myc expression at 0.5 to 1.5 umol/L after 48 hrs by Western blot analysis; type: cell-based; conditions: dose micromol/L 0.5-1.5, time 48.0 hrs; how it was run: as §2
# SGC-7901 [26] = experiment: Induction of apoptosis in human SGC-7901 cells assessed as downregulation of XIAP level at 0.5 to 1.5 umol/L after 48 hrs Western blot analysis; type: functional, cell-based; conditions: dose micromol/L 0.5-1.5, time 48.0 hrs; how it was run: as §1
# MGC-803 [27] = experiment: Induction of apoptosis in human MGC-803 cells assessed as downregulation of XIAP level at 0.5 to 1.5 umol/L after 48 hrs Western blot analysis; type: functional, cell-based; conditions: dose micromol/L 0.5-1.5, time 48.0 hrs; how it was run: as §1
# HGC-27 [28] = experiment: Cell cycle arrest at M phase in human HGC-27 cells assessed as upregulation of p-Histone-3 level at 0.5 to 1.5 umol/L after 48 hrs by Western blot analysis; type: functional, cell-based; conditions: dose micromol/L 0.5-1.5, time 48.0 hrs; how it was run: as §1
# HGC-27 [29] = experiment: Induction of apoptosis in human HGC-27 cells assessed as cleavage of PARP at 0.5 to 1.5 umol/L after 48 hrs Western blot analysis; type: functional, cell-based; conditions: dose micromol/L 0.5-1.5, time 48.0 hrs; how it was run: as §1
compound,measurement,setting,value
COc1cc(N(Cc2nc3ccccc3[nH]2)S(=O)(=O)c2ccc(C)cc2)cc(OC)c1OC,Activity,HGC-27 [1],Active
same,Activity,SGC-7901 [2],Dose-dependent effect
same,Activity,HGC-27 [3],Dose-dependent effect
same,Activity,SGC-7901 [4],Dose-dependent effect
same,IC50,"SGC-7901 [4]; SGC-7901, 48 h",2300 nM
same,Activity,SGC-7901 [5],Active
same,inhibition,SGC-7901 [6],Active
same,inhibition,HGC-27 [7],Dose-dependent effect
same,Ratio IC50,[8],9.4
same,inhibition,HGC-27 [9],Active
same,Activity,MGC-803 [10],Active
same,Activity,MGC-803 [11],Active
same,Activity,MGC-803 [12],Active
same,inhibition,SGC-7901 [13],Active
same,Activity,MGC-803 [14],Active
same,inhibition,HGC-27 [15],Active
same,Activity,SGC-7901 [16],Active
same,inhibition,HGC-27 [17],Dose-dependent effect
same,Activity,MGC-803 [18],Active
same,Activity,SGC-7901 [19],Active
same,inhibition,MGC-803 [20],Active
same,Activity,MGC-803 [21],Active
same,Activity,MGC-803 [22],Active
same,inhibition,HGC-27 [23],Active
same,Activity,HGC-27 [24],Active
same,inhibition,SGC-7901 [25],Active
same,Activity,SGC-7901 [26],Active
same,Activity,MGC-803 [27],Active
same,Activity,HGC-27 [28],Active
same,Activity,HGC-27 [29],Active
